Calls of active or inactive are those of the source. The calls are words filed in the database; no cut-off is given here.
What was measured:
NCI-H929 = assay: Induction of cell cycle arrest in human NCI-H929 cells assessed as decrease in cells accumulation at G2/M phase at 0.03 to 10 uM incubated for 24 to 48 hrs by propidium iodide staining based flow cytometric analysis; format: functional; details: dose 0.03-10 µM, time lower 24.0 hrs, time upper […]
Method in brief: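 COLO 205, MCF-7 or NCI-H929 cells seeded in 96-well plates overnight at 37°C, then exposed to DMSO or increasing compound concentrations for 24 or 48 h. Fixed and stained with propidium iodide (Vindelov method), then analysed by flow cytometry for sub-G1, G1, S and G2-M fractions. Experiment repeated twice.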

[1] = molecular target: Proto-oncogene tyrosine-protein kinase receptor Ret (Homo sapiens) (UniProt P07949); assay: Inhibition of N-Terminal GST-tagged recombinant human Ret (658 to end residues) expressed in baculovirus infected Sf21 cells at 0.3 uM by filter binding assay relative to control
Method in brief: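 KinaseProfiler panel of 233 kinases: radiometric filter-binding activity assays with compound at 0.3 or 3 µmol/L. Read-out is percent inhibition.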

[2] = molecular target: Epidermal growth factor receptor (Homo sapiens, UniProt P00533); assay: Inhibition of EGFR (unknown origin)
Aurora kinase A = Aurora kinase A (Homo sapiens, UniProt O14965); assay: Inhibition of N-terminal 6His-tagged recombinant full-length human Aurora-A expressed in Sf21 cells by filter binding assay
MX1 = assay: Antiproliferative activity against human MX1 cells assessed as reduction in cell viability after 72 hrs by CellTiter-Glo assay; format: functional, cell-based; details: MX1, 72 h
Method in brief: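 Cells seeded in 96-well plates, left overnight at 37°C, then exposed to a range of test concentrations for 72 h. Viability read by CellTiter-Glo luminescence; IC50 from four-parameter curve fit. Lines kept at 37°C, 5% CO2, in recommended growth medium.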

HT-29 = assay: Antitumor activity against human HT-29 cells xenografted in nu/nu CD-1 mouse assessed as reduction in tumor growth at 30 mg/kg, po for 21 days relative to control; format: functional; details: HT-29, 504 h, time 21 day, read-out: TGI
Method in brief: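 Exponentially growing cells implanted s.c. in the right flank of 8–10-wk-old female athymic nu/nu CD-1 mice. At 150–200 mm3, block-randomized by tumor size into groups of eight. Oral dosing once or twice daily for 21 d; vehicle 20% sulfobutylether-β-cyclodextrin, pH 3.5. Calipers twice weekly; volume = length×width²/2. Growth inhibition = 100×[1 − treated growth/vehicle growth].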

[3] = molecular target: Serine/threonine-protein kinase PAK 3 (Homo sapiens, UniProt O75914); assay: Inhibition of C-terminal His6-tagged recombinant human full-length PAK3 expressed in baculovirus infected Sf21 cells by filter binding assay
[4] = molecular target: Mitogen-activated protein kinase 14 (Homo sapiens, UniProt Q16539); assay: Inhibition of P38alpha (unknown origin)
[5] = molecular target: Receptor tyrosine-protein kinase erbB-2 (Homo sapiens, UniProt P04626); assay: Inhibition of ErbB2 (unknown origin)
[6] = molecular target: PAS domain-containing serine/threonine-protein kinase (Homo sapiens, UniProt Q96RG2); assay: Inhibition of human PASK by filter binding assay
[7] = molecular target: Serine/threonine-protein kinase pim-3 (Homo sapiens) (UniProt Q86V86); assay: Inhibition of N-terminal 6His-tagged recombinant human Pim-3 expressed in baculovirus infected Sf21 cells at 0.3 uM by filter binding assay relative to control
Method in brief: (§1)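 Outsourced single-concentration screen in a commercial panel of 233 protein kinases, run as radiometric filter-binding activity assays. Test agent was tested at 0.3 or 3 µmol/L, as given in each line, from a 10 mmol/L DMSO stock. Activity is expressed as percent inhibition relative to control.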

[8] = molecular target: Casein kinase I isoform gamma-3 (Homo sapiens, UniProt Q9Y6M4); assay: Inhibition of N-terminal 6His-tagged recombinant human CK1gamma3 (1 to 330 residues) expressed in baculovirus infected Sf21 cells by filter binding assay
[9] = molecular target: MAP kinase-activated protein kinase 2 (Homo sapiens, UniProt P49137); assay: Inhibition of MAPKAPK2 (unknown origin)
[10] = molecular target: Phosphatidylinositol 4,5-bisphosphate 3-kinase catalytic subunit alpha isoform (Homo sapiens, UniProt P42336); assay: Inhibition of PI3Kalpha (unknown origin)
[11] = molecular target: Fibroblast growth factor receptor 2 (Homo sapiens) (UniProt P21802); assay: Inhibition of N-terminal, His6-tagged recombinant human FGFR2 (456 to 765 residues) expressed in baculovirus infected Sf21 cells at 0.3 uM by filter binding assay relative to control
[12] = Inhibition of N-terminal His6-tagged recombinant full-length human CDK5/N-terminal GST-tagged recombinant full-length human p35 expressed in baculovirus infected Sf21 cells at 0.3 uM by filter binding assay relative to control; details: condition cancer; method in brief: as §1
[13] = Toxicity in nu/nu CD-1 mouse xenografted with human BXPC-3 cells assessed as reduction in body weight at 30 mg/kg, po for 21 days relative to control; format: organism-based; details: in vivo, 504 h, time 21 day
[14] = molecular target: Insulin receptor (Mus musculus) (UniProt P15208); details: CD-1, dose 30.0 mg/kg, route po, time 21.0 day
Aurora kinase B = Aurora kinase B (Homo sapiens, UniProt Q96GD4); assay: Inhibition of Aurora B (unknown origin)
[15] = molecular target: Protein-tyrosine kinase 6 (Homo sapiens) (UniProt Q13882); assay: Inhibition of N-terminal His6-tagged recombinant full-length human BRK expressed in baculovirus infected Sf21 cells at 3 uM by filter binding assay relative to control
[16] = molecular target: Serine/threonine-protein kinase Sgk1 (Homo sapiens) (UniProt O00141); assay: Inhibition of human SGK at 3 uM by filter binding assay relative to control
[17] = molecular target: Insulin receptor (Mus musculus) (UniProt P15208); details: CD-1, dose 30.0 mg/kg, route po, time 21.0 day; remark: listed apart in the source
[18] = molecular target: Phosphatidylinositol 4,5-bisphosphate 3-kinase catalytic subunit beta isoform (Homo sapiens, UniProt P42338); assay: Inhibition of PI3Kbeta (unknown origin)
[19] = molecular target: Serine/threonine-protein kinase SIK2 (Homo sapiens, UniProt Q9H0K1); assay: Inhibition of SIK2 (unknown origin)
[20] = molecular target: Phosphatidylinositol 4,5-bisphosphate 3-kinase catalytic subunit gamma isoform (Homo sapiens, UniProt P48736); assay: Inhibition of PI3Kgamma (unknown origin)
[21] = molecular target: Tyrosine-protein kinase SYK (Homo sapiens, UniProt P43405); assay: Inhibition of SYK (unknown origin)
[22] = molecular target: Ephrin type-A receptor 4 (Homo sapiens) (UniProt P54764); assay: Inhibition of N-terminal His6-tagged recombinant human EphA4 (601 to 892 residues) expressed in baculovirus infected Sf21 cells at 3 uM by filter binding assay relative to control
[23] = molecular target: Tyrosine-protein kinase ABL1 (Homo sapiens, UniProt P00519); assay: Inhibition of N-terminal His6-tagged recombinant human Abl (27 to end residues) expressed in baculovirus infected Sf21 cells by filter binding assay

Sequence of Insulin receptor (Mus musculus) (P15208 28-748 limits assumed): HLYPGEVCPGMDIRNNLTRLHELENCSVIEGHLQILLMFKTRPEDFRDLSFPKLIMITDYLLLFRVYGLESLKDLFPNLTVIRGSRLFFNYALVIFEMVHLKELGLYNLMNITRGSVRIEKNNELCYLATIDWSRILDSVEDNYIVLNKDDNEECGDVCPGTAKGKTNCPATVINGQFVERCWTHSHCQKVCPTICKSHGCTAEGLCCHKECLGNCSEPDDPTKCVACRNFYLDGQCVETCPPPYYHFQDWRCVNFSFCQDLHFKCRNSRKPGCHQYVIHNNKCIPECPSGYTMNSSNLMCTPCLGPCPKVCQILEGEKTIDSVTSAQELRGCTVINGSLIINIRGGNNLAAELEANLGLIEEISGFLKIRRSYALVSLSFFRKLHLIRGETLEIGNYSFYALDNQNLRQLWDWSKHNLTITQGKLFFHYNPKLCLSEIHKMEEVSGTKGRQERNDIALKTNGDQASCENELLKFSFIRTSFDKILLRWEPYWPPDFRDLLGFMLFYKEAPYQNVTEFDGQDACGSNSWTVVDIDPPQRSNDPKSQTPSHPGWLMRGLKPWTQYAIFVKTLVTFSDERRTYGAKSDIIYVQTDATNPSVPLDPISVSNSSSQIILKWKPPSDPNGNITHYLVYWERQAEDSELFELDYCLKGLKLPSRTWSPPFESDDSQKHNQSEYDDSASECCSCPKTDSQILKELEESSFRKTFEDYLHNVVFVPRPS
Sequence of Insulin receptor (Mus musculus) (P15208 753-1372 limits assumed): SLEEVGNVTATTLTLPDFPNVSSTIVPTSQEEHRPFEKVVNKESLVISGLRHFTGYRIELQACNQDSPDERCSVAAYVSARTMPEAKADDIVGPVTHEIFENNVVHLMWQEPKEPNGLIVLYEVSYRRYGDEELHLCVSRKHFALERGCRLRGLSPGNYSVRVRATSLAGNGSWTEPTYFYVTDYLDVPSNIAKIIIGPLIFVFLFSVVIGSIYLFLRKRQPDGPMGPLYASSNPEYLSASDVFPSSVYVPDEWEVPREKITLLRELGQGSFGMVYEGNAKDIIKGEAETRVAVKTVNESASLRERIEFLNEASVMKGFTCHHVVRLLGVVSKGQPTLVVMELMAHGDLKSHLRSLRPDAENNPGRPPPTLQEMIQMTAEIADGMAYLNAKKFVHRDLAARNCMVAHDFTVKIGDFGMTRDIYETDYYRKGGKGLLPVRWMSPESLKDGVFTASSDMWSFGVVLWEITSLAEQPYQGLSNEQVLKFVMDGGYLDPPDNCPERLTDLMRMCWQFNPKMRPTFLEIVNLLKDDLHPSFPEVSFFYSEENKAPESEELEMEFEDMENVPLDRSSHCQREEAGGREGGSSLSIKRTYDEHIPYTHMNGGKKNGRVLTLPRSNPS
Sequence of Proto-oncogene tyrosine-protein kinase receptor Ret (Homo sapiens) (P07949 whole entry): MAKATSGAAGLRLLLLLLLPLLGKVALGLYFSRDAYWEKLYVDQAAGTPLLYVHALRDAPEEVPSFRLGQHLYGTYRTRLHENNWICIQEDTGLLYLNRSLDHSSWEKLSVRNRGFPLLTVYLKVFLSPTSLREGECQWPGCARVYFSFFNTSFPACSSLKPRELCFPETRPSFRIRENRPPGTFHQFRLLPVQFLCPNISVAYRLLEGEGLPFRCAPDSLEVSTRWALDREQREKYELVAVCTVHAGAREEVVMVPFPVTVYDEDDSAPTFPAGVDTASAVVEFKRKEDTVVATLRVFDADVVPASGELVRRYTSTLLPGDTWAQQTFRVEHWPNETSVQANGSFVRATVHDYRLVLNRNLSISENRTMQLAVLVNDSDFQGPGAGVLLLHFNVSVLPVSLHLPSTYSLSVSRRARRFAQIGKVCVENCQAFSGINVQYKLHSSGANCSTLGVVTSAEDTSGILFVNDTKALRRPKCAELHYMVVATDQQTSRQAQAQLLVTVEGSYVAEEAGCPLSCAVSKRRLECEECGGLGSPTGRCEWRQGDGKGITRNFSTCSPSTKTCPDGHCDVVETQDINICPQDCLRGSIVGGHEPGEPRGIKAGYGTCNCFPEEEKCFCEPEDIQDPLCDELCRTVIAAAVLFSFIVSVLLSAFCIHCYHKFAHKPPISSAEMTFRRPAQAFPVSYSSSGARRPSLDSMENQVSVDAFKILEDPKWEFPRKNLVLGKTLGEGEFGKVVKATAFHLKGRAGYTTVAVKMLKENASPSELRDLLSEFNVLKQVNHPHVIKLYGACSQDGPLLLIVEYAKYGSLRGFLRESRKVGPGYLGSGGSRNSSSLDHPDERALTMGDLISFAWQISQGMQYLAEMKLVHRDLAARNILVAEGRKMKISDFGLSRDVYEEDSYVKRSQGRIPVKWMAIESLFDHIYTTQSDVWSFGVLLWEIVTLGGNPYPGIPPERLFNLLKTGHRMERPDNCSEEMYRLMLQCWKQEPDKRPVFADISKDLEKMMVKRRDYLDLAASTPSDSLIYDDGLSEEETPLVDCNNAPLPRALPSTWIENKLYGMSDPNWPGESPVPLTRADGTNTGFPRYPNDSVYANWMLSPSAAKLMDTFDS
Sequence of Phosphatidylinositol 4,5-bisphosphate 3-kinase catalytic subunit gamma isoform (P48736 whole entry, canonical isoform): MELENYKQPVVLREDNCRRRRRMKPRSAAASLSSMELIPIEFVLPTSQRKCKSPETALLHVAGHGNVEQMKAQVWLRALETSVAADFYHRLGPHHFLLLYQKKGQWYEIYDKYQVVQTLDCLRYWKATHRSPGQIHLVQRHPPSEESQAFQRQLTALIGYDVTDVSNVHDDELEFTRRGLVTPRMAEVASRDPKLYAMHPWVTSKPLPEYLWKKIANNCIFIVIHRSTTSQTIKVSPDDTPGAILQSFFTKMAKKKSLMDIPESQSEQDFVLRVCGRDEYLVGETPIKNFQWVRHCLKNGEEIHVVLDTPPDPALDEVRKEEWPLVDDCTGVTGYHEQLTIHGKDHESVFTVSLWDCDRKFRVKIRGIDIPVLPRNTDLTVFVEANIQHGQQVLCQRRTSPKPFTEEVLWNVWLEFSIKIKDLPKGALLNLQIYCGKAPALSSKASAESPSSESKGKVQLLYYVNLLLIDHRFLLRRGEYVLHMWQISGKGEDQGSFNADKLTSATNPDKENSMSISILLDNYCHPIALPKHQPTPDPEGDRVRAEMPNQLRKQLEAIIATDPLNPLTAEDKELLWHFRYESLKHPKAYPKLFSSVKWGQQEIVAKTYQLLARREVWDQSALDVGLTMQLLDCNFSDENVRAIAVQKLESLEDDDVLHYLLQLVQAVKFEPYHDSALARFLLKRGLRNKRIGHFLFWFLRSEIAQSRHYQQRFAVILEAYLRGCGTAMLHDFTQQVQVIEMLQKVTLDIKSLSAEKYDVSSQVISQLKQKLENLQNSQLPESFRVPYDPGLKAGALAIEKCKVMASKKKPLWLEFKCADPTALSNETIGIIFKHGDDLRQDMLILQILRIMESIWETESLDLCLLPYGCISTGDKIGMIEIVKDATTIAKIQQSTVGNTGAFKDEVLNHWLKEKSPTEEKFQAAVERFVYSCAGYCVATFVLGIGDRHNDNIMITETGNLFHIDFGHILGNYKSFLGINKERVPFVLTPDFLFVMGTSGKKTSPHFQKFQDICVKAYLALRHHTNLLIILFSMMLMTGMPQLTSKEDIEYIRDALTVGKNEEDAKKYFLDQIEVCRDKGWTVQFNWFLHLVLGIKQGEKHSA
Sequence of Receptor tyrosine-protein kinase erbB-2 (P04626 whole entry, the tested form may be a part): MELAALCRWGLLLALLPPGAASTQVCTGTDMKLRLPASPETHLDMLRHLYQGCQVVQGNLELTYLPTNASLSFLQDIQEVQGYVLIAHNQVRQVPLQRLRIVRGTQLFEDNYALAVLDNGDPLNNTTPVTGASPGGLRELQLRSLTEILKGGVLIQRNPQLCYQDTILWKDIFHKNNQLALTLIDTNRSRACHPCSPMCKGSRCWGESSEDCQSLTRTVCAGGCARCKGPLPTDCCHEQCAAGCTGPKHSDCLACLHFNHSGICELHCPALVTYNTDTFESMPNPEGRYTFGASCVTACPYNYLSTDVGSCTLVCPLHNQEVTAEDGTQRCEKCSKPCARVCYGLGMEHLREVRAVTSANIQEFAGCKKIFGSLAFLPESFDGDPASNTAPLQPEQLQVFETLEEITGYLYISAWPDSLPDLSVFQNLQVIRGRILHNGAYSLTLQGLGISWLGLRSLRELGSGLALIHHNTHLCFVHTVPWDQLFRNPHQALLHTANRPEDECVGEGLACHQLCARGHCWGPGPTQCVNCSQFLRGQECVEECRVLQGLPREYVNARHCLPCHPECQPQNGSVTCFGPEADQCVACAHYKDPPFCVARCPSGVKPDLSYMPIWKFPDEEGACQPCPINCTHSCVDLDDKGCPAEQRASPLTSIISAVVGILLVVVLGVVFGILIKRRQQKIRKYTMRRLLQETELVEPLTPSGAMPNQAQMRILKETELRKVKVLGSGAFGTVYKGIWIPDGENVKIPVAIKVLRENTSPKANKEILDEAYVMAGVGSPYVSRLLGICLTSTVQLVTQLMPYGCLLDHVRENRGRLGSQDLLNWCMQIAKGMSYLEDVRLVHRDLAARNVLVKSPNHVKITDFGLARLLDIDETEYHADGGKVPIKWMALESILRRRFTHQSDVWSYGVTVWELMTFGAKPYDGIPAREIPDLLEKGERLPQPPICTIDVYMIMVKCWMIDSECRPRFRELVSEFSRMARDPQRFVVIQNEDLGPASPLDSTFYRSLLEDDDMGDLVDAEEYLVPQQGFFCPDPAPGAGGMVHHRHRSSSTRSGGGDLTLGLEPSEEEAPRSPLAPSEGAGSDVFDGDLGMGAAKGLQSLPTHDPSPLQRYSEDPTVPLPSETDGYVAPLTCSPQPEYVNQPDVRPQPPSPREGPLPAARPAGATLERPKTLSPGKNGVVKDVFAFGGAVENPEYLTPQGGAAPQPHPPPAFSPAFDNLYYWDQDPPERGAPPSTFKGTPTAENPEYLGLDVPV

For `CCc1cc(Nc2nccc(-c3c(-c4ccc(OC)c(C(=O)Nc5c(F)cccc5F)c4)nc4ccccn34)n2)c(OC)cc1N1CCC(N2CCN(S(C)(=O)=O)CC2)CC1`, the Activity (NCI-H929) was “Active”, the inhibition [1] was 30% and the IC50 [2] was over 10 µM. The IC50 (Aurora kinase A) was 0.159 µM, the IC50 (MX1) was 0.189 µM and the inhibition in vivo at 30 mg/kg (HT-29) was 47%. For the same compound, the IC50 [3] was 0.103 µM, the IC50 [4] was 10 µM and the IC50 [5] was over 10 µM. For the same compound, the IC50 [6] was 4.34 µM, the inhibition [7] was -10% and the IC50 [8] was over 10 µM. For the same compound, the IC50 [9] was over 25 µM, the IC50 [10] was over 10 µM and the inhibition [11] was 21%. The inhibition at 0.3 µM [12] was -8%, the Activity [13] was “Non-Toxic” and the inhibition [14] was “inactive”. The IC50 (Aurora kinase B) was 4 µM, the inhibition [15] was 38% and the inhibition [16] was 1%. The inhibition [17] was “inactive”, the IC50 [18] was over 10 µM and the IC50 [19] was over 10 µM. The IC50 [20] was over 10 µM, the IC50 [21] was 3.2 µM and the inhibition [22] was -10%. For the same compound, the IC50 [23] was 4.75 µM.
